The record followed here is ChEMBL document CHEMBL1121917, “Structure--activity relationships in a broad-spectrum anthelmintic series. Acid chloride phenylhydrazones. 1. Aryl substitutions and chloride variations” (1981).

For assay [1], the species on record is Mus musculus. Kind of assay: Percent clearance of Nematospiroides dubius from mouse after oral treatment of 0.45 mg/mouse/day. The class given is functional. The method, boiled down:
(§1)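 Mice naturally carrying Syphacia obvelata were experimentally infected with Nematospiroides dubius and Hymenolepis nana, then grouped after a 2-week prepatency. Finely ground compound was suspended in aqueous 0.10% carboxymethylcellulose, 0.04% polysorbate 80 and 0.0042% polyparaben, and 0.1 mL was given orally by cannula once daily for 4 days to five mice. Necropsy followed 2 days later, scoring presence or absence of each parasite. Control clearance was subtracted from the treated clearance.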

For assay [2], the species on record is Mus musculus. Kind of assay: Percent clearance of Hymenolepis nana from mouse after oral treatment of 0.45 mg/mouse/day. The class given is functional. The method, boiled down: as §1
In assay [3] the test system is Ovis aries. Kind of assay: Percent reduction in Trichuris eggs per gram, after treatment with 200 mg/kg dose of compound perorally in sheep. The format is functional, Egg. To be noted: dose 100 mg/kg; route oral; in the assay text read “100 mg/kg” for “200 mg/kg”. The procedure, abridged:
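Naturally parasitized lambs, dosed orally either with a suspension by stomach tube or with finely ground compound in gelatin capsules by balling gun. Activity was scored by the clinical test method, meaning a significant fall in helminth egg counts after treatment.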

Assay [4] concerns Ovis aries. Kind of assay: Percent reduction in Haemonchus eggs per gram, after treatment with 200 mg/kg dose of compound perorally in sheep. To be noted: dose 100 mg/kg; route oral; in the assay text read “100 mg/kg” for “200 mg/kg”. The class given is functional, Egg. The procedure, abridged: (§2)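 Naturally parasitized lambs were dosed orally at the stated mg/kg. Dosing was either as a suspension of finely ground compound by stomach tube, or as ground compound weighed into gelatin capsules and given by balling gun. Activity was scored by the clinical test method: the decrease in posttreatment helminth eggs per gram.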

In assay [5] the test system is Ovis aries. In words: Percent reduction in Oesophagostomum eggs per gram, after treatment with 200 mg/kg dose of compound perorally in sheep. The format is functional, Egg. Conditions: dose 100 mg/kg; route oral; in the assay text read “100 mg/kg” for “200 mg/kg”. The procedure, abridged:
as §2

Assay [6] deals with Ovis aries. Kind of assay: Percent reduction in Nematodirus eggs per gram, after treatment with 200 mg/kg dose of compound perorally in sheep. The class given is functional, Egg. Conditions: route oral. The procedure, abridged: as §2
Assay [7] is filed under the species Mus musculus. In words: Percent clearance of Nematospiroides dubius from mouse after oral treatment of 0.47 mg/mouse/day. The class given is functional. The method, boiled down:
as §1

For assay [8], the species on record is Mus musculus. In words: Percent clearance of Hymenolepis nana from mouse after oral treatment of 0.47 mg/mouse/day. The format is functional. The method, boiled down:
as §1

With `Cl/C(=N\Nc1ccccc1)c1ccccc1`, the Parasite_Clearance in the assay filed under Mus musculus [1] was found to be 100%; in the assay filed under Mus musculus [2] it was 40%. Besides, the Reduction was 0% in the assay with Ovis aries [3], 87% in the assay with Ovis aries [4], 89% with Ovis aries [5] and 100% in the assay on Ovis aries [6].
In the case of `Cl/C(=N\Nc1ccccc1)c1ccc(Br)cc1`, the Parasite_Clearance in the assay filed under Mus musculus [7] and in the assay listed under Mus musculus [8] was 100% throughout.
